From ChEMBL document CHEMBL1128347, “Non-peptidic inhibitors of human leukocyte elastase. 4. Design, synthesis, and in vitro and in vivo activity of a series of beta-carbolinone-containing trifluoromethyl ketones” (J Med Chem, 1995) come the findings set out here.

In one test the target is T1, Neutrophil elastase (Homo sapiens, UniProt P08246).
T1 sequence (P08246 whole entry): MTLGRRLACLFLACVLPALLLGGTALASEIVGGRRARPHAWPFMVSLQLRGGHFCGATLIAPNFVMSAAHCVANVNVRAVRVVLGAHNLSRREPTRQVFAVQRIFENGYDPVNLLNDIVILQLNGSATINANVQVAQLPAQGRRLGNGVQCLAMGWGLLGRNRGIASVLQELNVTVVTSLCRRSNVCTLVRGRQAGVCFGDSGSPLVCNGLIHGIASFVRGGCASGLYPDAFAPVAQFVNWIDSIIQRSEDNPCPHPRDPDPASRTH
Briefly: In vitro inhibitory activity against human leukocyte elastase (HLE) mediated hydrolysis of the synthetic substrate MeO-Suc-Ala-Ala-Pro-Val-pNA.

For test [1], the target named is T2, Chymotrypsinogen A (Bos taurus, UniProt P00766). Put plainly: Inhibitory activity against bovine chymotrypsin; No inhibition at the highest concentration tested (>150 uM).
A short description of test [2]: Ratio of the Ki value towards bovine chymotrypsin to that of HLE. In short, it runs like this: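 Selectivity ratio computed as Ki against bovine pancreatic chymotrypsin divided by Ki against human leukocyte elastase. The elastase Ki came from inhibition of enzyme-catalysed hydrolysis of the chromogenic substrate MeOSuc-Ala-Ala-Pro-Val-pNA.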
The target of test [3] is T2, Chymotrypsinogen A. Briefly: Inhibitory activity against bovine chymotrypsin.
Another test has as its target Acetylcholinesterase (Electrophorus electricus, UniProt O42275). Briefly: Inhibitory activity against electric eel Acetylcholinesterase; No inhibition at the highest concentration tested (400 uM).
The next test concerns the target T3, Serine protease 1 (Bos taurus, UniProt P00760).
T3 sequence (P00760 whole entry): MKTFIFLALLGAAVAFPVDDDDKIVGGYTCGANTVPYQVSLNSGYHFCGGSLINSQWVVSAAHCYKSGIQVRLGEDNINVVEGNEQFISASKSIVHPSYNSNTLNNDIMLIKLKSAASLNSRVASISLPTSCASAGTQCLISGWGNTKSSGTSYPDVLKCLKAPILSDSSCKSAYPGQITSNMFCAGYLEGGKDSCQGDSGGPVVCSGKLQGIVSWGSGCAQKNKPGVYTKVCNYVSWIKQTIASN
Briefly: Inhibitory activity against bovine trypsin; No inhibition at the highest concentration tested (400 uM).

The target in the next test is Prothrombin (Homo sapiens, UniProt P00734). Briefly: Inhibitory activity against human thrombin mediated hydrolysis of the synthetic substrate […]; No inhibition at the highest concentration tested (400 uM).
The target of a further test is T4, Cathepsin G (Homo sapiens, UniProt P08311).
T4 sequence (P08311 whole entry): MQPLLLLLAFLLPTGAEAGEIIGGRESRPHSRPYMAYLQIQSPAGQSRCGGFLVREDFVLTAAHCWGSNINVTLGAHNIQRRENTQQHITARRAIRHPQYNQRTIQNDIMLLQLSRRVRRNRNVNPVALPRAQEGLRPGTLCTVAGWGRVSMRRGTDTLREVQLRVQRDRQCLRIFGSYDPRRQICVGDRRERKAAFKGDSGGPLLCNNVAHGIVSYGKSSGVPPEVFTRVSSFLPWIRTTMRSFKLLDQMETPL
Put plainly: Inhibitory activity against human cathepsin G.

Test [4] deals with T5, Angiotensin-converting enzyme (Oryctolagus cuniculus, UniProt P12822).
T5 sequence (P12822 whole entry): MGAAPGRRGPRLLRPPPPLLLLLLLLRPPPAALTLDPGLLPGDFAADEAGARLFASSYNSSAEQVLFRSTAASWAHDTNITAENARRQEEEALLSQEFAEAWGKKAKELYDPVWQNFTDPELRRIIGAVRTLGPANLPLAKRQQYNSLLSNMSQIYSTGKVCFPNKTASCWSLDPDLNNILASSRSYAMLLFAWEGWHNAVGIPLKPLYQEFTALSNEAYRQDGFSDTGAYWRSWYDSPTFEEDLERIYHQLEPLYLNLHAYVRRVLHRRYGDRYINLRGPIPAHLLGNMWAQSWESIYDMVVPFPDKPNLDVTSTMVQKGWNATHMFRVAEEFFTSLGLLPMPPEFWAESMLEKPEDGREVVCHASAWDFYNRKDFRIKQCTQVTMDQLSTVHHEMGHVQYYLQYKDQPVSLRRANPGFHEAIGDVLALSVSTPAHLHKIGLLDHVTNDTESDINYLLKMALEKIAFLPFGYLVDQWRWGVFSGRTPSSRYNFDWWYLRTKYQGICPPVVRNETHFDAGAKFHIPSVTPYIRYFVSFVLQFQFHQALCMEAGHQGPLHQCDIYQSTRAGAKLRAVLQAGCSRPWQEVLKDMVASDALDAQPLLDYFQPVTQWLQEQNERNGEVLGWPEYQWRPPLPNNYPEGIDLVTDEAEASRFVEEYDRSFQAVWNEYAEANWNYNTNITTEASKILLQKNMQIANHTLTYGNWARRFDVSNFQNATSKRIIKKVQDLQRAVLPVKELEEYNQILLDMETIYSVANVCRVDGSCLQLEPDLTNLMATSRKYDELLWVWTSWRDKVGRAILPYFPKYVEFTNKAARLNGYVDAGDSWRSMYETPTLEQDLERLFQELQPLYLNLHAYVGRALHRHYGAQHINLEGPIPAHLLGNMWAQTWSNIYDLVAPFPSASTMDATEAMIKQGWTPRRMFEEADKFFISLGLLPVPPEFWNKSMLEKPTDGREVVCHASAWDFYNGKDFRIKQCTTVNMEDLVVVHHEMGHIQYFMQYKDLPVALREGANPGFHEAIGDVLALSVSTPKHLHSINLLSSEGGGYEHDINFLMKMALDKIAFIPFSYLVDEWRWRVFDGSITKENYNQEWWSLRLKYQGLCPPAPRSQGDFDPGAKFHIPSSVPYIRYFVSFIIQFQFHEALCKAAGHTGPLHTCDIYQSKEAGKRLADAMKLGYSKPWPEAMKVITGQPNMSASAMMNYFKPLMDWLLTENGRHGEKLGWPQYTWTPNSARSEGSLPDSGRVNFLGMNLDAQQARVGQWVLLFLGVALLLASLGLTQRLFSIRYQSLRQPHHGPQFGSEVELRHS
Briefly: Inhibitory activity against rabbit Angiotensin I converting enzyme.

For the next test, the target named is T6, Papain (Carica papaya, UniProt P00784).
T6 sequence (P00784 whole entry): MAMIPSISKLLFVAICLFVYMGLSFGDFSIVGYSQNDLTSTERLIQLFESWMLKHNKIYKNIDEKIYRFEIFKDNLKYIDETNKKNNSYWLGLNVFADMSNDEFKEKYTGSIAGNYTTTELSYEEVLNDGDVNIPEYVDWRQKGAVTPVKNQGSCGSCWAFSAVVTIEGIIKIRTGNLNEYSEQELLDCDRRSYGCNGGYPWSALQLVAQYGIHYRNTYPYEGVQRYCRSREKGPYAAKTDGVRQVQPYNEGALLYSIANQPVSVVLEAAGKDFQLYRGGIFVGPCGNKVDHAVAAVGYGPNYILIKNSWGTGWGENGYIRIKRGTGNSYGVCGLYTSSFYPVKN
Briefly: Inhibitory activity against papain; No inhibition at the highest concentration tested (400 uM).

Chain of Acetylcholinesterase (O42275 whole entry): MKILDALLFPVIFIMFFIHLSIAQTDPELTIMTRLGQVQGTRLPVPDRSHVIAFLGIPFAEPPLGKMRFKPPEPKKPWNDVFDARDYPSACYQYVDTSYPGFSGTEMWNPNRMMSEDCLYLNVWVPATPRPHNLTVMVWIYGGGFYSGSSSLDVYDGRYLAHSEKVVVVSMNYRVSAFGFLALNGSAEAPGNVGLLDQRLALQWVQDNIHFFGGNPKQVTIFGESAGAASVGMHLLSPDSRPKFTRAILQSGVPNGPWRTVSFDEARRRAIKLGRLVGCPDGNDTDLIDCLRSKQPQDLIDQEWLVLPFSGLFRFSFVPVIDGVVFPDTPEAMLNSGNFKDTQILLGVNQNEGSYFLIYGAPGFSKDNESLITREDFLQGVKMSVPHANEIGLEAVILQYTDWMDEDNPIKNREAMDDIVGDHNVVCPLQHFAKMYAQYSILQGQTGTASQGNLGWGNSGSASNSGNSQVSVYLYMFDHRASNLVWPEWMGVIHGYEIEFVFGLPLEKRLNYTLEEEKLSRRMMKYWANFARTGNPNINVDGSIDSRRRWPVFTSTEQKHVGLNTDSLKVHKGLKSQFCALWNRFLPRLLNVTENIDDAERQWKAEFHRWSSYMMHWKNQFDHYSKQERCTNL

As usually defined, the Ki is a measure of affinity in units of concentration, obtained from inhibition or displacement. `CC(C)C(NC(=O)CN1CCc2c([nH]c3c(C(=O)O)cccc23)C1=O)C(=O)C(F)(F)F` (configuration not stated) displayed a Ki at Neutrophil elastase of 27 nM.

On to `CCOC(=O)c1cccc2c3ccn(CC(=O)NC(C(=O)C(F)(F)F)C(C)C)c(O)c-3nc12` (configuration not stated), for which affinity at Neutrophil elastase was put at a Ki of 2500 nM.

At Neutrophil elastase, `CC(C)C(NC(=O)CN1CCc2c([nH]c3ccc(Cl)cc23)C1=O)C(=O)C(F)(F)F` (configuration not stated) registered a Ki of 1000 nM.

Take `CC(C)C(NC(=O)Cn1ccc2c3ccccc3nc-2c1O)C(=O)C(F)(F)F` (configuration not stated): the Ki at Neutrophil elastase was 290 nM; at Chymotrypsinogen A [1], “No inhibition”.

As to `COc1ccc2nc3c(O)n(CC(=O)NC(C(=O)C(F)(F)F)C(C)C)ccc-3c2c1` (configuration not stated), affinity at Neutrophil elastase was put at a Ki of 350 nM.

Turning to `CC(C)c1cc2c3cccc(C(=O)O)c3nc-2c(O)n1CC(=O)NC(C(=O)C(F)(F)F)C(C)C` (configuration not stated), the affinity at Neutrophil elastase corresponds to a Ki of 19 nM.

On to `COP(=O)(OC)c1cccc2c3cc(-c4ccccc4)n(CC(=O)NC(C(=O)C(F)(F)F)C(C)C)c(O)c-3nc12` (configuration not stated), for which the Ki on Neutrophil elastase was found to be 52 nM; on Chymotrypsinogen A [3], 26000 nM. Further, the Ratio in [2] came to 500.

Consider `CC(C)C(NC(=O)Cn1ccc2c3cc(Cl)ccc3nc-2c1O)C(=O)C(F)(F)F` (configuration not stated), for which, at Neutrophil elastase, the affinity, expressed as Ki, was 210 nM.

`CC(C)C(NC(=O)Cn1ccc2c3cccc(C(N)=O)c3nc-2c1O)C(=O)C(F)(F)F` (configuration not stated): the Ki at Neutrophil elastase is 730 nM.

In the case of `CC(C)C(NC(=O)Cn1c(-c2ccccc2)cc2c3cccc(C#N)c3nc-2c1O)C(=O)C(F)(F)F` (configuration not stated), the Ki on Neutrophil elastase is 6.6 nM; on Chymotrypsinogen A [3], 180 nM. Moreover, the Ratio in test [2] was 27.

Take `COc1cccc2c3cc(-c4ccccc4)n(CC(=O)NC(C(=O)C(F)(F)F)C(C)C)c(O)c-3nc12` (configuration not stated): at Neutrophil elastase, the inhibition constant (Ki) came to 17 nM.

For `CC(C)c1cc2c3ccccc3nc-2c(O)n1CC(=O)NC(C(=O)C(F)(F)F)C(C)C` (configuration not stated), the Ki at Neutrophil elastase came to 54 nM; on Chymotrypsinogen A [3] it was 1100 nM. Besides, in test [2], the Ratio is 20.

For `CC(C)C(NC(=O)Cn1ccc2c3cccc(C(=O)O)c3nc-2c1O)C(=O)C(F)(F)F` (configuration not stated), the Ki at Neutrophil elastase was 22 nM; at Acetylcholinesterase, “No inhibition”; on Chymotrypsinogen A [1], “No inhibition”; at Serine protease 1 it was “No inhibition”; on Prothrombin it was “No inhibition”; on Cathepsin G it was 130000 nM. Besides, the Ki is 94000 nM in test [4] and “No inhibition” at Papain.

`COC(=O)Oc1cccc2c3cc(-c4ccccc4)n(CC(=O)NC(C(=O)C(F)(F)F)C(C)C)c(O)c-3nc12` (configuration not stated): the Ki at Neutrophil elastase was found to be 24 nM.

At Chymotrypsinogen A [3], `CC(C)C(NC(=O)Cn1c(-c2ccccc2)cc2c3cccc(C(=O)O)c3nc-2c1O)C(=O)C(F)(F)F` (configuration not stated) came in with an inhibitory constant (Ki) of 43000 nM.

Take `COc1ccc2[nH]c3c(c2c1)CCN(CC(=O)NC(C(=O)C(F)(F)F)C(C)C)C3=O` (configuration not stated): the Ki on Neutrophil elastase worked out at 1100 nM.

As for `CCOC(=O)c1ccc2c3ccn(CC(=O)NC(C(=O)C(F)(F)F)C(C)C)c(O)c-3nc2c1` (configuration not stated), the inhibition constant Ki on Neutrophil elastase turned out to be 340 nM.

Molecule `CC(C)C(NC(=O)Cn1c(-c2ccccc2)cc2c3cccc(C=O)c3nc-2c1O)C(=O)C(F)(F)F` (configuration not stated) gave a Ki at Neutrophil elastase of 4.9 nM.

On to `CC(C)C(NC(=O)CN1CCc2c([nH]c3ccccc23)C1=O)C(=O)C(F)(F)F` (configuration not stated), for which, on Neutrophil elastase, affinity was put at a Ki of 1100 nM.

Turning to `CC(C)C(NC(=O)Cn1c(-c2ccccc2)cc2c3ccccc3nc-2c1O)C(=O)C(F)(F)F` (configuration not stated), the Ki was 6.1 nM on Neutrophil elastase and 430 nM on Chymotrypsinogen A [3]. Moreover, the Ratio in [2] came out at 70.

As to `CC(C)C(NC(=O)Cn1c(-c2ccccc2)cc2c3cccc(O)c3nc-2c1O)C(=O)C(F)(F)F` (configuration not stated), the Ki at Neutrophil elastase was found to be 6.7 nM.

Consider `COC(=O)c1cccc2c3cc(-c4ccccc4)n(CC(=O)NC(C(=O)C(F)(F)F)C(C)C)c(O)c-3nc12` (configuration not stated), for which the affinity at Neutrophil elastase corresponds to a Ki of 130 nM.

In turn, `CC(C)c1cc2c3cccc(C#N)c3nc-2c(O)n1CC(=O)NC(C(=O)C(F)(F)F)C(C)C` (configuration not stated) gave a Ki on Neutrophil elastase of 28 nM.

In the case of `CC(C)C(NC(=O)Cn1ccc2c3ccc(C(=O)O)cc3nc-2c1O)C(=O)C(F)(F)F` (configuration not stated), at Neutrophil elastase, the Ki came out at 510 nM.

For the molecule `CC(C)C(NC(=O)Cn1c(-c2ccccc2)cc2c3cccc(OS(C)(=O)=O)c3nc-2c1O)C(=O)C(F)(F)F` (configuration not stated), the Ki on Neutrophil elastase was determined as 15 nM.

In the case of `COP(=O)(OC)c1ccc2nc3c(O)n(CC(=O)NC(C(=O)C(F)(F)F)C(C)C)c(-c4ccccc4)cc-3c2c1` (configuration not stated), on Neutrophil elastase, the Ki was 9.6 nM.
